Measurements: PMC2825290 (ACS chemical biology, 2010)
“Also recorded” adds a separate entry of the source.

Experiments:
[1] = test system: BMP4-induced Smad 1/5/8 phosphorylation; assay: Western blot, BMP4-induced Smad1/5/8 phosphorylation in HEK293 cells; type: cell-based; conditions: BMP4 50 ng/ml
[2] = test system: Activin A-induced Smad2 phosphorylation; assay: Western blot, Activin A-induced Smad2 phosphorylation in HEK293 cells; type: cell-based; conditions: Activin-A 40 ng/ml
Procedure, shortened: (§1)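 Confluent HEK293 cells were serum-starved, then pretreated with the test compound or DMSO for 30 min. They were then stimulated for 30 min with Activin-A at 40 ng/ml (p-Smad2) or BMP4 at 50 ng/ml (p-p38 MAPK). Cells were lysed with protease and phosphatase inhibitors, and lysates were run on SDS-PAGE and transferred to PVDF. Phospho-proteins were detected by infrared-dye secondary antibodies.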

[3] = biological target: T1, human TGFβ type-I receptor activin receptor-like kinase 5 (Alk5/TGFβR1) (Homo sapiens, UniProt P36897); assay: In vitro kinase assay ALK5; type: biochemical; conditions: purified human enzyme, 10 μM ATP
T1 sequence (P36897 34-503): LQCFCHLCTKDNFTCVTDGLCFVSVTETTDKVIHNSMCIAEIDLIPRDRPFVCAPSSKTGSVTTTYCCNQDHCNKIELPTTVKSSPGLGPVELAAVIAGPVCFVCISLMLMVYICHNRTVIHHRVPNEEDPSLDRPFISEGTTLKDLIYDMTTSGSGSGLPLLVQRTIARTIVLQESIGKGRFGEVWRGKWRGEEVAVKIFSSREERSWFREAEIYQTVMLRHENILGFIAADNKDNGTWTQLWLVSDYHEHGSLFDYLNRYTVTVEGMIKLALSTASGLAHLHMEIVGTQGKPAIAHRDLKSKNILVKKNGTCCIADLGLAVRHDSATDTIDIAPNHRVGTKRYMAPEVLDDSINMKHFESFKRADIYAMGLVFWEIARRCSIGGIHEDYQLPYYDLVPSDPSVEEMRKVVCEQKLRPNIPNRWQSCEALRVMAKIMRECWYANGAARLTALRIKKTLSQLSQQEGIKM

[4] = test system: VEGF-stimulated Flk1 phosphorylation; assay: Western blot, VEGF-stimulated Flk1 phosphorylation in BAEC; type: cell-based, bovine
[5] = test system: intersomitic vessel (ISV) formation in Tg(Fli:EGFP)y1 embryos (VEGFR-2 inhibition); assay: Zebrafish intersomitic vessel; type: in vivo; conditions: for Effect on ISV formation (words, no concentration given): ISV visualized at 48-hpf
[6] = test system: BMP4-induced p38 MAPK phosphorylation; assay: Western blot, BMP4-induced p38 MAPK phosphorylation in HEK293 cells; type: cell-based
Procedure, shortened: as §1

caALK6 = assay: BMP reporter subtype analysis, caALK6; type: cell-based; conditions: C2C12BRA cells transfected with constitutively active ALK6
[7] = test system: dorsoventral (DV) axis of zebrafish embryos (BMPR-I inhibition); assay: Zebrafish embryo dorsalization; type: in vivo; conditions: for Dorsalization (EC100, μM): zebrafish embryos treated from 3-hpf, concentration when 100% of treated embryos are severely dorsalized, at least 20 embryos per condition
[8] = test system: BMP-responsive C2C12BRA cells (Id1 promoter-firefly luciferase reporter), BMP4; assay: BMP-responsive luciferase reporter assay; type: cell-based; conditions: read-out: IC50 in BMP-responsive luciferase reporter assay
[9] = biological target: human platelet-derived growth factor receptor-β (PDGFRβ) (Homo sapiens, UniProt P09619); assay: In vitro kinase assay PDGFRβ; type: biochemical; conditions: purified human enzyme, 10 μM ATP
Chain of human platelet-derived growth factor receptor-β (PDGFRβ) (P09619 33-1106): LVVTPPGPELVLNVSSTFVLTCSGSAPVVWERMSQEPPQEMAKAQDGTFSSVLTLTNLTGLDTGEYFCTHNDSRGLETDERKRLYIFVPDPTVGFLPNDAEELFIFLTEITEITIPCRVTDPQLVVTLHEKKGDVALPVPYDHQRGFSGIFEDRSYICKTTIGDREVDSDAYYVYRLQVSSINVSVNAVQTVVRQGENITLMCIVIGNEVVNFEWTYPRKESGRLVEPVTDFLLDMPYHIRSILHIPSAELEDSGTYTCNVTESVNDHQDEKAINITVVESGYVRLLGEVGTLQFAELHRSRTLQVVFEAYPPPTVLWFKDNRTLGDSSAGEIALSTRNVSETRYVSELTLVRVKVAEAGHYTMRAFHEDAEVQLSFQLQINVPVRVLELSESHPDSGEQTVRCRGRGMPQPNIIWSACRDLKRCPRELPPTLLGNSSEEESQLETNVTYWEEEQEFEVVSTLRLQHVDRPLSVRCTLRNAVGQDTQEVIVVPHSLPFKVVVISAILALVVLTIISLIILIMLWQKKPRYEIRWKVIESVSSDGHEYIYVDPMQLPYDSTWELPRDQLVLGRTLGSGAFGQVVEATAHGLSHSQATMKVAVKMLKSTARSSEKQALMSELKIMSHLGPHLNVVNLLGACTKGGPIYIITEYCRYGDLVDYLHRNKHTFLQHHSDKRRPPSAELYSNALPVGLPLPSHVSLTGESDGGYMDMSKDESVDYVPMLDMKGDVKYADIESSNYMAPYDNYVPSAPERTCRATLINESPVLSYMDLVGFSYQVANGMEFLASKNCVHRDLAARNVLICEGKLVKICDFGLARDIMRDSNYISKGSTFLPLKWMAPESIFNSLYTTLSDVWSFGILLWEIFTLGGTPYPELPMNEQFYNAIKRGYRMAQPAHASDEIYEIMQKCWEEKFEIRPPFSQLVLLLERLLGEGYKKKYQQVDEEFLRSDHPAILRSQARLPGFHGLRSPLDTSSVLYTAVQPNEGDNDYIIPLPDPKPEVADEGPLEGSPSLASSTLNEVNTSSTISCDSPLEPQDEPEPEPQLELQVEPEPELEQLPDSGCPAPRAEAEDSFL

caALK3 = caALK3 (Homo sapiens, UniProt P36894, Q233D); assay: BMP reporter subtype analysis, caALK3; type: cell-based
Chain of caALK3 (P36894 24-532 Q233D): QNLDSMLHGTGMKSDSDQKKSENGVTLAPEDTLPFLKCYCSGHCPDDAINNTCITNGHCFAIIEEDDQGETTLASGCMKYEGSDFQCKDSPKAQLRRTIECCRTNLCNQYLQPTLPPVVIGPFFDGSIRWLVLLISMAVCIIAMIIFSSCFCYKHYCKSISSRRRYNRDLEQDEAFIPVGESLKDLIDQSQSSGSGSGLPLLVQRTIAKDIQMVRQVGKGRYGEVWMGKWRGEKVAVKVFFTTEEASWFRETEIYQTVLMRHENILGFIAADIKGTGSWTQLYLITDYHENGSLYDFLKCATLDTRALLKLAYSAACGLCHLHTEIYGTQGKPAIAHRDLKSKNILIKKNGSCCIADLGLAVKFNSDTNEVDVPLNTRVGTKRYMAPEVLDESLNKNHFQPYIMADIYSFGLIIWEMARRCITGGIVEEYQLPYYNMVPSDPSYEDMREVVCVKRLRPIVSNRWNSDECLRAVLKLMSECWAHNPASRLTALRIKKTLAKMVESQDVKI

[10] = biological target: human VEGF type-II receptor (KDR/Flk-1/VEGFR2) (Homo sapiens, UniProt P35968); assay: In vitro kinase assay KDR; type: biochemical
Chain of human VEGF type-II receptor (KDR/Flk-1/VEGFR2) (P35968 20-1356): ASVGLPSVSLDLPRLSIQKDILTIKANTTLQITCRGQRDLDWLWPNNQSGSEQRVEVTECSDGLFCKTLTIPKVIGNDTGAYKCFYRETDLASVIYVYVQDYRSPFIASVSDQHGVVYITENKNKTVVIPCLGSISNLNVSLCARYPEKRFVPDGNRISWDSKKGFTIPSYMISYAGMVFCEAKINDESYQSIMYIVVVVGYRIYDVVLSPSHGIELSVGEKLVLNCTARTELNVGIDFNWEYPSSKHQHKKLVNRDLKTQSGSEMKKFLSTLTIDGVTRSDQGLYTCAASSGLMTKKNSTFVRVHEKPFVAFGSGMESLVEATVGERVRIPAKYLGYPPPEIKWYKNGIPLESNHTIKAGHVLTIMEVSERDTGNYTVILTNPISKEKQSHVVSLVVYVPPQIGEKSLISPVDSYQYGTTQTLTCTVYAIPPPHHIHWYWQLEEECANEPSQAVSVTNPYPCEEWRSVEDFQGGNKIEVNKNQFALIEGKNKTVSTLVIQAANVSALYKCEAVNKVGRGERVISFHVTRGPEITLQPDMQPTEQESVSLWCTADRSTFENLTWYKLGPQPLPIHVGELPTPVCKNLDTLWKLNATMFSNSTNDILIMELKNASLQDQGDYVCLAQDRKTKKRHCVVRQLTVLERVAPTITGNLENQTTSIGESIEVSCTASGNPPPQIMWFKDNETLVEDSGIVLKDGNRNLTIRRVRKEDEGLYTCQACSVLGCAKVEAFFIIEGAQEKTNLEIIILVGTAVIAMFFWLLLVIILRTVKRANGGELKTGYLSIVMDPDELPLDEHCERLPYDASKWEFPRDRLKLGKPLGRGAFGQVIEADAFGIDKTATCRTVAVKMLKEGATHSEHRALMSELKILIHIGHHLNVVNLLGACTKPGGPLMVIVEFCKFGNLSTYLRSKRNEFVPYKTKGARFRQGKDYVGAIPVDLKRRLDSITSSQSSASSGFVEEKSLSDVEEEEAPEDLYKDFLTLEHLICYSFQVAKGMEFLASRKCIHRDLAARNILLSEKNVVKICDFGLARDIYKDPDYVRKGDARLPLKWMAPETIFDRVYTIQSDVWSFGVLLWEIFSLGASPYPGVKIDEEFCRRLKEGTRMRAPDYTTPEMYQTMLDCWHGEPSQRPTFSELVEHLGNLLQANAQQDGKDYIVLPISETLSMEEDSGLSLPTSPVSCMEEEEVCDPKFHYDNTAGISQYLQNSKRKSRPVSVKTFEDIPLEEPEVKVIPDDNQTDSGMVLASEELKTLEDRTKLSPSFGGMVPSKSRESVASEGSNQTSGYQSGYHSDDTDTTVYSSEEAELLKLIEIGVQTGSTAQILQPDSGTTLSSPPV

[11] = biological target: human AMP-activated protein kinase (AMPK/A1/B1/G1) (Homo sapiens, UniProt Q13131); assay: In vitro kinase assay AMPK; type: biochemical; conditions: purified human enzyme, 10 μM ATP
Chain of human AMP-activated protein kinase (AMPK/A1/B1/G1) (Q13131 whole entry): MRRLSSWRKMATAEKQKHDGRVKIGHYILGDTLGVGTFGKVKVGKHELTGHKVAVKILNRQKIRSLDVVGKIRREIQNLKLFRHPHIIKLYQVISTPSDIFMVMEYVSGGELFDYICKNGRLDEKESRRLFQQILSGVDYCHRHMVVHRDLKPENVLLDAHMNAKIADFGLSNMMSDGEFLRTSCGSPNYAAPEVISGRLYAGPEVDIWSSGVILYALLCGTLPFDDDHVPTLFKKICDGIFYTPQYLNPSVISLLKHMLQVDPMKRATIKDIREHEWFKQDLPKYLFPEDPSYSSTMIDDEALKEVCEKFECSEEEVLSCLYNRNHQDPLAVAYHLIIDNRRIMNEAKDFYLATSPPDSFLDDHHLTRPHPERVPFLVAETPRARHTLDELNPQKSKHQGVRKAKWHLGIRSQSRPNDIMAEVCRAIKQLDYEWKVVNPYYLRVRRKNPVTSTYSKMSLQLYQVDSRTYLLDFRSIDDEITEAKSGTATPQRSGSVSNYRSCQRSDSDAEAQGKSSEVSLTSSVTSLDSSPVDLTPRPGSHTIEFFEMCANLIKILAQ
Chain of human AMP-activated protein kinase (AMPK/A1/B1/G1) (Q9Y478 whole entry partner): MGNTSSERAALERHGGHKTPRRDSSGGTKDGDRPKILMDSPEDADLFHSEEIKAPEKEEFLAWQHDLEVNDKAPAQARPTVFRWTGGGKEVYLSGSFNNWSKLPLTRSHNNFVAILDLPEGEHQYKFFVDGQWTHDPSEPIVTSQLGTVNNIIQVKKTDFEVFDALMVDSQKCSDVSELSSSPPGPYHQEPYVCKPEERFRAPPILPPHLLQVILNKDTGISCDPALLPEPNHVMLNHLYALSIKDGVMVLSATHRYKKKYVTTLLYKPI
Chain of human AMP-activated protein kinase (AMPK/A1/B1/G1) (P54619 whole entry partner): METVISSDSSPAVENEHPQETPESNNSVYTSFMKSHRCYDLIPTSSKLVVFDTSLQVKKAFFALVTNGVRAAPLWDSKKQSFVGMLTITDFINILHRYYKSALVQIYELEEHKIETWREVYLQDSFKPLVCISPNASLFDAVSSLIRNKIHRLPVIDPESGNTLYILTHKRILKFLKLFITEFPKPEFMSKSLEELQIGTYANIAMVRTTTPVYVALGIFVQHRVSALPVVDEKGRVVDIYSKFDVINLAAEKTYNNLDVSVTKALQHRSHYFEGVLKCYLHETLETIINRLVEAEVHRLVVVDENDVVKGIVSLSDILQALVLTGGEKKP

zebrafish embryos = assay: Zebrafish embryo nonspecific toxicity; conditions: for Early lethality at 20 μM: administered at 3-hpf
[12] = test system: VEGF-induced phosphorylation of AKT; assay: Western blot, VEGF-stimulated Akt phosphorylation in BAEC; type: cell-based, bovine
Procedure, shortened: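 Bovine aortic endothelial cells were grown in DMEM with 10% FBS on 0.2% gelatin-coated dishes. Confluent cells were serum-starved for 18–24 hrs, treated with the test compound or DMSO for 30 min, then stimulated for 8 min with 50 ng/ml VEGF165. Lysates, prepared with protease and phosphatase inhibitors, were immunoblotted for p-AKT and total AKT with infrared-dye detection.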

[13] = test system: human umbilical vein endothelial cells (HUVEC); assay: Endothelial tubule formation; type: cell-based; conditions: 15hr incubation
Procedure, shortened: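 HUVECs were maintained in EGM-2 on 0.2% gelatin-coated dishes. 1.5 ×10^4 cells were plated on wells pre-coated with extracellular matrix gel and treated with the test compound or DMSO. After 15 hr incubation, tubular network formation was examined by inverted light microscopy.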

CC(C)Oc1ccc(-c2cnc3c(-c4ccnc5ccccc45)cnn3c2)cc1 [DMH1, 4-(6-(4-isopropoxyphenyl)pyrazolo[1,5-a]pyrimidin-3-yl)quinoline]
Effect on BMP-induced Smad1/5/8 activation [1]: selectively inhibited the BMP-induced Smad1/5/8 activation; also recorded: blocked BMP4-induced Smad 1/5/8 phosphorylation | Effect on Activin A-induced Smad2 phosphorylation [2]: no effect | IC50 ALK5 (TGFβR-I) [3]: without any detectable inhibition | Effect on VEGF-stimulated Flk1 phosphorylation ([4]; 50ng/ml VEGF165): no effect on VEGF-induced Flk1 phosphorylation | Effect on ISV formation at 100 μM ([5]; 100 μM, treated from 12-hpf): no effect on ISV formation | Effect on ISV formation (words, no concentration given) ([5]; administered at 12-hpf): did not have any detectible effect on ISV formation | Effect on BMP4-induced p38 MAPK phosphorylation [6]: no effect | Effect on signaling by caALK6 (caALK6): negligible effect on signaling by caALK6 | Dorsalization at 0.2 μM ([7]; 0.2 μM, treated from 3-hpf): caused severe dorsalization | IC50 [8]: ~100 nM | IC50 PDGFRβ [9]: without any detectable inhibition | IC50 (caALK3): < 500 nM | IC50 [10]: > 30000 nM | IC50 KDR (VEGFR2) ([10]; purified human enzyme, 10 μM ATP): without any detectable inhibition | IC50 AMPK [11]: without any detectable inhibition

c1ccc2c(-c3cnn4cc(-c5ccc(N6CCNCC6)cc5)cnc34)ccnc2c1 [LDN-193189, reference compound]
Effect on ISV formation at 20 μM ([5]; 20 μM, administered at 12-hpf): significantly inhibited ISV formation | Dorsalization (EC100, μM) [7]: 3 µM | Early lethality at 20 μM (zebrafish embryos): substantial early lethality

c1ccc2c(-c3cnn4cc(-c5ccc(OCCN6CCOCC6)cc5)cnc34)ccnc2c1 [DMH2, 4-(2-(4-(3-(quinolin-4-yl)pyrazolo[1,5-a]pyrimidin-6-yl)phenoxy)ethyl)morpholine]
Effect on ISV formation (words, no concentration given) ([5]; administered at 12-hpf): did not have any detectible effect on ISV formation | Dorsalization (EC100, μM) [7]: ~0.1 µM | Nonspecific developmental effects (zebrafish embryos; at higher concentrations): caused nonspecific developmental effects at higher concentrations | IC50 [8]: ~20 nM

CN(C)CCCOc1ccc(-c2cnc3c(-c4ccnc5ccccc45)cnn3c2)cc1 [DMH3, N,N-dimethyl-3-(4-(3-(quinolin-4-yl)pyrazolo[1,5-a]pyrimidin-6-yl)phenoxy)propan-1-amine]
Effect on ISV formation (words, no concentration given) ([5]; administered at 12-hpf): did not have any detectible effect on ISV formation | Dorsalization (EC100, μM) [7]: ~1 µM | IC50 [8]: ~7 nM

c1cc(-c2cnn3cc(-c4ccc(OCCN5CCCCC5)cc4)cnc23)ccn1 [DM, dorsomorphin, reference compound]
Effect on VEGF-stimulated Flk1 phosphorylation ([4]; 50ng/ml VEGF165): suppressed VEGF-dependent Flk1 phosphorylation in a dose-dependent manner | Effect on VEGF-stimulated Flk1 phosphorylation ([4]; 50ng/ml VEGF165, listed as dorsomorphin): inhibited the VEGF-stimulated Flk1 phosphorylation in a dose-dependent manner | Effect on ISV formation at 10 μM ([5]; administered at 12-hpf): blocked intersomitic vessel (ISV) formation | Effect on ISV formation at 10 μM ([5]; administered at 12-hpf, listed as dorsomorphin): completely inhibited ISV formation | Dorsalization at 2 μM ([7]; 2 μM, administered at 3-hpf): dorsalized zebrafish embryos | Early lethality at 20 μM (zebrafish embryos): substantial early lethality

c1ccc(-c2cnn3cc(-c4ccc(OCCN5CCOCC5)cc4)cnc23)cc1 [DMH4, 4-(2-(4-(3-phenylpyrazolo[1,5-a]pyrimidin-6-yl)phenoxy)ethyl)morpholine]
Effect on VEGF-stimulated Flk1 phosphorylation ([4]; 50ng/ml VEGF165): effectively blocked VEGF-stimulated phosphorylation; also recorded: blocked VEGF-induced phosphorylation | Effect on ISV and SIV formation at 1 μM ([5]; 1 μM): disrupted both ISV and SIV formation | Effect on ISV formation (words, no concentration given) ([5]; administered at 12-hpf): caused significant defects in the ISV and the subintestinal vessel (SIV) | Effect on dorsoventral axis at 50 μM ([7]; 50 μM, treated from 3-hpf): no effect on dorsoventral axis | Effect on DV axis (words, no concentration given) ([7]; administered at 3-hpf): no discernable effect on DV axis | Dorsalization (EC100, μM) [7]: No (>50) μM | Effect on VEGF-stimulated Akt phosphorylation [12]: effectively blocked VEGF-stimulated phosphorylation; also recorded: blocked VEGF-induced phosphorylation | Effect on tubular network formation at 1 μM [13]: effectively blocked angiogenesis; also recorded: blocked VEGF-induced tubular network formation
